# Columns and labels:
# [1] = AUC (0 to infinity) in Sprague-Dawley rat at 20 mg/kg, iv; format: ADME, organism-based; design: time infinity, dose 20 mg/kg, route intravenous; conditions: plasma
# Outline: (§1)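 Sprague-Dawley rats were dosed orally or intravenously, and blood was sampled after dosing. Plasma was separated by centrifugation and deproteinized with methanol containing an internal standard. The supernatant was diluted with methanol, centrifuged again and quantified by LC/MS/MS.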
# Mus musculus [2] = assay: Antidiabetic activity in C57BKS db/db mouse assessed as blood glucose level at 50 mg/kg/day administered for 5 weeks followed by glucose challenge at 6 hrs starvation of post last dose measured at 30 mins by OGTT (reference value: 46.6 +/- 2.2 mmol/L); format: functional
# Outline: (§2)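 C57BKS db/db mice received 5, 15 or 50 mg/kg/day for 5 weeks. Vehicle was 0.5% methylcellulose at 10 mL/kg/day. In week 5, mice were fasted 6 h and given an oral glucose load of 1.5 g/kg, then blood glucose was recorded over the glucose tolerance test. Data are mean ± SE, compared with Student's t-test.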
# Mus musculus [3] = assay: Antidiabetic activity in C57BKS db/db mouse assessed as blood glucose level at 5 mg/kg/day administered for 5 weeks followed by glucose challenge at 6 hrs starvation of post last dose measured at 90 mins by OGTT (reference value: 27.2 +/- 1.3 mmol/L); format: functional; outline: as §2
# [4] = Cmax in Sprague-Dawley rat at 20 mg/kg, iv; format: ADME, organism-based; design: dose 20 mg/kg, route intravenous; conditions: in vivo; outline: as §1
# Mus musculus [5] = assay: Antidiabetic activity in ICR mouse assessed as decrease in blood glucose AUC (0 to 120 mins) at 15 mg/kg administered for 30 mins prior to glucose challenge measured after 4 hrs by OGTT relative to vehicle-treated control; format: functional; design: scale not given: the % may be the effect or the level left
# Outline: (§3)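 ICR mice were fasted 16 h and given one dose in 0.5% methylcellulose vehicle (10 mL/kg). An oral glucose load of 2.5 g/kg followed; methods state 30 min after dosing, the figure legend 4 h.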
# [6] = Oral bioavailability in Sprague-Dawley rat at 50 mg/kg; format: ADME, organism-based; conditions: in vivo; outline: as §1
# Mus musculus [7] = assay: Antidiabetic activity in C57BKS db/db mouse assessed as blood glucose level at 15 mg/kg/day administered for 5 weeks followed by glucose challenge at 6 hrs starvation of post last dose measured at 60 mins by OGTT (reference value: 30.2 +/- 1.5 mmol/L); format: functional; outline: as §2
# [8] = Mean residence time in Sprague-Dawley rat at 20 mg/kg, iv; format: ADME, organism-based; design: dose 20 mg/kg, route intravenous; conditions: in vivo; outline: as §1
# [9] = Tmax in Sprague-Dawley rat at 20 mg/kg, iv; format: ADME, organism-based; design: dose 20 mg/kg, route intravenous; conditions: in vivo; outline: as §1
# Mus musculus [10] = assay: Antidiabetic activity in C57BKS db/db mouse assessed as blood glucose level at 15 mg/kg/day administered for 5 weeks followed by glucose challenge at 6 hrs starvation of post last dose measured at 120 mins by OGTT (reference value: 28.1 +/- 1.3 mmol/L); format: functional; outline: as §2
# Mus musculus [11] = assay: Antidiabetic activity in C57BKS db/db mouse assessed as blood glucose level at 5 mg/kg/day administered for 5 weeks followed by glucose challenge at 6 hrs starvation of post last dose measured at 60 mins by OGTT (reference value: 30.2 +/- 1.5 mmol/L); format: functional; outline: as §2
# Mus musculus [12] = assay: Antidiabetic activity in ICR mouse assessed as decrease in blood glucose AUC (0 to 120 mins) administered for 30 mins prior to glucose challenge measured after 4 hrs by OGTT; format: functional, organism-based
# Outline: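 ICR mice fasted 16 h, then given a single dose of 15 or 50 mg/kg; vehicle 0.5% methylcellulose (10 mL/kg), LAF237 30 mg/kg as positive control. Oral glucose 2.5 g/kg given 30 min after dosing (legend says 4 h). Blood glucose read at 0, 15, 30, 60, 90, 120 min for AUC0–120. Mean ± SE, n = 10; Student's t-test.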
# [13] = Half life in Sprague-Dawley rat at 20 mg/kg, iv; format: ADME, organism-based; design: dose 20 mg/kg, route intravenous; conditions: in vivo; outline: as §1
# Mus musculus [14] = assay: Antidiabetic activity in C57BKS db/db mouse assessed as blood glucose level at 50 mg/kg/day administered for 5 weeks followed by glucose challenge at 6 hrs starvation of post last dose measured immediately by OGTT (reference value: 25 +/- 1.2 mmol/L); format: functional; outline: as §2
# Mus musculus [15] = assay: Antidiabetic activity in C57BKS db/db mouse assessed as blood glucose level at 5 mg/kg/day administered for 5 weeks followed by glucose challenge at 6 hrs starvation of post last dose measured at 120 mins by OGTT (reference value: 28.1 +/- 1.3 mmol/L); format: functional; outline: as §2
# [16] = AUC (0 to infinity) in Sprague-Dawley rat at 50 mg/kg, po; format: ADME, organism-based; design: time infinity, dose 50 mg/kg, route oral; conditions: plasma; outline: as §1
# [17] = target: Voltage-gated inwardly rectifying potassium channel KCNH2 (Homo sapiens, UniProt Q12809); assay: Inhibition of human ERG expressed in CHO-ZG cells after 20 mins by FluxOR thallium assay
# Voltage-gated inwardly rectifying potassium channel KCNH2, sequence (Q12809 whole entry): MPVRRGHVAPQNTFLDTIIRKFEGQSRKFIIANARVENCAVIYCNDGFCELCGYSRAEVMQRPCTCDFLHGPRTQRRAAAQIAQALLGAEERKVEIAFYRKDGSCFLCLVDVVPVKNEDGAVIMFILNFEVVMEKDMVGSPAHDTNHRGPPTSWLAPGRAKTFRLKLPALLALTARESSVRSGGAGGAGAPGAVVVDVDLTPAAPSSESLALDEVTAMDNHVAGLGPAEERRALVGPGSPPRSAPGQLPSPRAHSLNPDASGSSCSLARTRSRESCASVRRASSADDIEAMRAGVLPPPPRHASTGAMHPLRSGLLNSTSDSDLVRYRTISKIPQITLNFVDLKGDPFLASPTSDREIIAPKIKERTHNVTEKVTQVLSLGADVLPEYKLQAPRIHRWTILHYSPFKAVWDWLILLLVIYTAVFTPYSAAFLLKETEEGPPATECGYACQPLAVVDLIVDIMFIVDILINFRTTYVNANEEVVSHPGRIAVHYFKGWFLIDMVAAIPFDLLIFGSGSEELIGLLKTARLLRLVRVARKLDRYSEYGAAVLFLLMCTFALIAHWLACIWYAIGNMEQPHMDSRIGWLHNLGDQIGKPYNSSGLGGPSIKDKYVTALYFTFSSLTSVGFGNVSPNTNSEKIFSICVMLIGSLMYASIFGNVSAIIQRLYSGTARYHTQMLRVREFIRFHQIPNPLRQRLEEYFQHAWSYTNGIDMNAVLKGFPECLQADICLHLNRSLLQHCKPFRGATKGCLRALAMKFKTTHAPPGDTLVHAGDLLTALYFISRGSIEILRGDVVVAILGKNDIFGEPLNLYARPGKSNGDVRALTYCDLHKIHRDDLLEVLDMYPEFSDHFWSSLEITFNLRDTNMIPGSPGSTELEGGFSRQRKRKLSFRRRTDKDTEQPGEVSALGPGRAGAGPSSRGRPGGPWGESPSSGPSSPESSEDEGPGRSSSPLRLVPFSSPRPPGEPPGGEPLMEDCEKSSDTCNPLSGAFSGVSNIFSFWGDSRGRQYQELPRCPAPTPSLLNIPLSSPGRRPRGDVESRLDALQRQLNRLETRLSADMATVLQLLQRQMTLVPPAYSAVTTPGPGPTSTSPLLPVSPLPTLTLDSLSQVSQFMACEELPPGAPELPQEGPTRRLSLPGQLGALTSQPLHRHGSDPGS
# [18] = Apparent clearance in Sprague-Dawley rat at 20 mg/kg, iv; format: ADME, organism-based; design: dose 20 mg/kg, route intravenous; conditions: in vivo, read-out: CL(app) (converted); outline: as §1
# Mus musculus [19] = assay: Antidiabetic activity in C57BKS db/db mouse assessed as blood glucose level at 50 mg/kg/day administered for 5 weeks followed by glucose challenge at 6 hrs starvation of post last dose measured at 60 mins by OGTT (reference value: 30.2 +/- 1.5 mmol/L); format: functional; outline: as §2
# Mus musculus [20] = assay: Antidiabetic activity in C57BKS db/db mouse assessed as blood glucose level at 15 mg/kg/day administered for 5 weeks followed by glucose challenge at 6 hrs starvation of post last dose measured at 30 mins by OGTT (reference value: 46.6 +/- 2.2 mmol/L); format: functional; outline: as §2
# Mus musculus [21] = assay: Antidiabetic activity in C57BKS db/db mouse assessed as blood glucose level at 5 mg/kg/day administered for 5 weeks followed by glucose challenge at 6 hrs starvation of post last dose measured immediately by OGTT (reference value: 25 +/- 1.2 mmol/L); format: functional; outline: as §2
# Mus musculus [22] = assay: Antidiabetic activity in C57BKS db/db mouse assessed as blood glucose level at 50 mg/kg/day administered for 5 weeks followed by glucose challenge at 6 hrs starvation of post last dose measured at 90 mins by OGTT (reference value: 27.2 +/- 1.3 mmol/L); format: functional; outline: as §2
# [23] = AUC (0 to t) in Sprague-Dawley rat at 20 mg/kg, iv; format: ADME, organism-based; design: dose 20 mg/kg, route intravenous; conditions: plasma; outline: as §1
# [24] = Mean residence time in Sprague-Dawley rat at 50 mg/kg, po; format: ADME, organism-based; design: dose 50 mg/kg, route oral; conditions: in vivo; outline: as §1
# Mus musculus [25] = assay: Antidiabetic activity in ICR mouse assessed as decrease in blood glucose AUC (0 to 120 mins) at 50 mg/kg administered for 30 mins prior to glucose challenge measured after 4 hrs by OGTT relative to vehicle-treated control; format: functional; design: scale not given: the % may be the effect or the level left; outline: as §3
# Mus musculus [26] = assay: Antidiabetic activity in C57BKS db/db mouse assessed as blood glucose level at 5 mg/kg/day administered for 5 weeks followed by glucose challenge at 6 hrs starvation of post last dose measured at 30 mins by OGTT (reference value: 46.6 +/- 2.2 mmol/L); format: functional; outline: as §2
# [27] = Half life in Sprague-Dawley rat at 50 mg/kg, po; format: ADME, organism-based; design: dose 50 mg/kg, route oral; conditions: in vivo; outline: as §1
# CYP3A4 = CYP3A4 (Homo sapiens, UniProt P08684); assay: Inhibition of CYP3A4 (unknown origin) at 100 uM relative to control; format: ADME
# CYP3A4, sequence (P08684 whole entry): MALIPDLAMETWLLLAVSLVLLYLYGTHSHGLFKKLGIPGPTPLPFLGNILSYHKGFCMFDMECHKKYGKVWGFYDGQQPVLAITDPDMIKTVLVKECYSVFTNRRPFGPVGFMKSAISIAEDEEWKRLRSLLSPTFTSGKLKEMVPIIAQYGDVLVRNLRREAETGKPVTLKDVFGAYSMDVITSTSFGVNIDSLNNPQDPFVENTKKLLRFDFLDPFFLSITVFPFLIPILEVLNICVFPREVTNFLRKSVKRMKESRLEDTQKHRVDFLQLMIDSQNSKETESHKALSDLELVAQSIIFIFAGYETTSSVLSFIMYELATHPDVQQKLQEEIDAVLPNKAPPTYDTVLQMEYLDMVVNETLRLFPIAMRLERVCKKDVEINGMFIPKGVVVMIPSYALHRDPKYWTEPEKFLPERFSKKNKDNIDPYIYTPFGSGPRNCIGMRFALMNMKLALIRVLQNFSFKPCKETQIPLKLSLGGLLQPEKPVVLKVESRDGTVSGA
# Mus musculus [28] = assay: Antidiabetic activity in C57BKS db/db mouse assessed as blood glucose level at 15 mg/kg/day administered for 5 weeks followed by glucose challenge at 6 hrs starvation of post last dose measured at 90 mins by OGTT (reference value: 27.2 +/- 1.3 mmol/L); format: functional; outline: as §2
# Mus musculus [29] = assay: Antidiabetic activity in C57BKS db/db mouse assessed as blood glucose level at 15 mg/kg/day administered for 5 weeks followed by glucose challenge at 6 hrs starvation of post last dose measured immediately by OGTT (reference value: 25 +/- 1.2 mmol/L); format: functional; outline: as §2
# CYP2C9 = CYP2C9 (Homo sapiens, UniProt P11712); assay: Inhibition of CYP2C9 (unknown origin) at 100 uM relative to control; format: ADME
# CYP2C9, sequence (P11712 whole entry): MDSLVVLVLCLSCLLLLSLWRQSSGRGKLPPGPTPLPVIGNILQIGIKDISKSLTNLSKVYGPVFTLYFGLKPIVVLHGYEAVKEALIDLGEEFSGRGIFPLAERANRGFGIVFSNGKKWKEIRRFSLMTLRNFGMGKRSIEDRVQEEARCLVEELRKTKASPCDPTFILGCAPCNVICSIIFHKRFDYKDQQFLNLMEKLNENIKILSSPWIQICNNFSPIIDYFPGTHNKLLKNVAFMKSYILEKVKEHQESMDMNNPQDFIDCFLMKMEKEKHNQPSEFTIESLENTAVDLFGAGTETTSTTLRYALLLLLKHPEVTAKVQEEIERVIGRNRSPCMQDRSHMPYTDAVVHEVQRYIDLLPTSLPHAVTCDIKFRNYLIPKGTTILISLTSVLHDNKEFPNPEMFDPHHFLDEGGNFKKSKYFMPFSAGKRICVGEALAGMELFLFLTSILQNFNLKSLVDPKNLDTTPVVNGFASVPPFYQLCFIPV
# [30] = Tmax in Sprague-Dawley rat at 50 mg/kg, po; format: ADME, organism-based; design: dose 50 mg/kg, route oral; conditions: in vivo
# Outline: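 Sprague-Dawley rats dosed orally (i.v. arm run in parallel). Blood collected after dosing and centrifuged to plasma. Plasma deproteinized with methanol containing an internal standard, centrifuged, and the supernatant diluted in methanol and recentrifuged. Drug levels in the supernatant quantified by LC/MS/MS, and Tmax taken from the plasma concentration-time profile.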
# Mus musculus [31] = assay: Antidiabetic activity in C57BKS db/db mouse assessed as blood glucose level at 50 mg/kg/day administered for 5 weeks followed by glucose challenge at 6 hrs starvation of post last dose measured at 120 mins by OGTT (reference value: 28.1 +/- 1.3 mmol/L); format: functional; outline: as §2
# [32] = Cmax in Sprague-Dawley rat at 50 mg/kg, po; format: ADME, organism-based; design: dose 50 mg/kg, route oral; conditions: in vivo; outline: as §1
# [33] = AUC (0 to t) in Sprague-Dawley rat at 50 mg/kg, po; format: ADME, organism-based; design: dose 50 mg/kg, route oral; conditions: plasma; outline: as §1
# Homo sapiens [34] = species: Homo sapiens; assay: Selectivity ratio of IC50 for recombinant his6-tagged DPP9 (unknown origin) to IC50 for recombinant his6-tagged DPP4 (unknown origin)
# Outline: (§4)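 His6-tagged DPP4, DPP8 and DPP9 were expressed in High Five insect cells by baculovirus and purified on Ni-NTA. Activity was followed continuously by fluorescence of AMC released from Ala-Pro-AMC (ex 355/em 460 nm). DPP4 ran at 50 pmol/L enzyme in HEPES pH 7.5 with 0.1 mg/mL BSA; DPP8 and DPP9 ran at pH 8.0. IC50s came from quadruplicate sigmoidal variable-slope fits, and the ratio is the IC50 ratio.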
# Homo sapiens [35] = species: Homo sapiens; assay: Selectivity ratio of IC50 for recombinant his6-tagged DPP8 (unknown origin) to IC50 for recombinant his6-tagged DPP4 (unknown origin); outline: as §4
# Dipeptidyl peptidase 8 = Dipeptidyl peptidase 8 (Homo sapiens, UniProt Q6V1X1); assay: Inhibition of recombinant his6-tagged DPP8 (unknown origin) expressed in baculovirus expression system using Ala-pro-AMC as substrate by fluorometric analysis
# Dipeptidyl peptidase 8, sequence (Q6V1X1 whole entry): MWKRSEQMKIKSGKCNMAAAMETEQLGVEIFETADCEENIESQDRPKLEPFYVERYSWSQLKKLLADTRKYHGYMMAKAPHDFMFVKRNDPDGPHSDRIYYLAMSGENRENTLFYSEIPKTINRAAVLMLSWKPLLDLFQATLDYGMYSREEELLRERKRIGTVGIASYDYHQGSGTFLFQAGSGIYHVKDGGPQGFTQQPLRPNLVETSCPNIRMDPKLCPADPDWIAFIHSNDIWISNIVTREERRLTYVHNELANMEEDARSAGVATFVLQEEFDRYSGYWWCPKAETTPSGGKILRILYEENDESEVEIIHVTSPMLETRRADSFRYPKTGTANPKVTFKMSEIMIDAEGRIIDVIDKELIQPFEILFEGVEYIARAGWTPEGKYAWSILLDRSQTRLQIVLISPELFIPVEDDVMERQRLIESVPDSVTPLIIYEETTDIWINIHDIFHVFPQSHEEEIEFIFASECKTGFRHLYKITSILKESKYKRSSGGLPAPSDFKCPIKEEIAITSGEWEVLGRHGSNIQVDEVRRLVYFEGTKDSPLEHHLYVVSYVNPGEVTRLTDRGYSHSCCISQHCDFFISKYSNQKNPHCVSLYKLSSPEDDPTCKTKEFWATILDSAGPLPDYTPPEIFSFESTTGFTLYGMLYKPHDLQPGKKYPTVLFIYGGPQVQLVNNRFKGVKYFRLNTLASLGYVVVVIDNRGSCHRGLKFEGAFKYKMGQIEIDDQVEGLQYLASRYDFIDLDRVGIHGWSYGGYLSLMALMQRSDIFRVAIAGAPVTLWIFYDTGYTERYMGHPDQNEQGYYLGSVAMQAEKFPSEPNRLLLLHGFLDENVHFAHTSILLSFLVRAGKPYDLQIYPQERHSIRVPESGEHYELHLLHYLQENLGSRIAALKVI
# Dipeptidyl peptidase 4 = Dipeptidyl peptidase 4 (Homo sapiens, UniProt P27487); assay: Inhibition of recombinant his6-tagged DPP4 (unknown origin) expressed in baculovirus expression system using Ala-pro-AMC as substrate by fluorometric analysis
# Dipeptidyl peptidase 4, sequence (P27487 whole entry): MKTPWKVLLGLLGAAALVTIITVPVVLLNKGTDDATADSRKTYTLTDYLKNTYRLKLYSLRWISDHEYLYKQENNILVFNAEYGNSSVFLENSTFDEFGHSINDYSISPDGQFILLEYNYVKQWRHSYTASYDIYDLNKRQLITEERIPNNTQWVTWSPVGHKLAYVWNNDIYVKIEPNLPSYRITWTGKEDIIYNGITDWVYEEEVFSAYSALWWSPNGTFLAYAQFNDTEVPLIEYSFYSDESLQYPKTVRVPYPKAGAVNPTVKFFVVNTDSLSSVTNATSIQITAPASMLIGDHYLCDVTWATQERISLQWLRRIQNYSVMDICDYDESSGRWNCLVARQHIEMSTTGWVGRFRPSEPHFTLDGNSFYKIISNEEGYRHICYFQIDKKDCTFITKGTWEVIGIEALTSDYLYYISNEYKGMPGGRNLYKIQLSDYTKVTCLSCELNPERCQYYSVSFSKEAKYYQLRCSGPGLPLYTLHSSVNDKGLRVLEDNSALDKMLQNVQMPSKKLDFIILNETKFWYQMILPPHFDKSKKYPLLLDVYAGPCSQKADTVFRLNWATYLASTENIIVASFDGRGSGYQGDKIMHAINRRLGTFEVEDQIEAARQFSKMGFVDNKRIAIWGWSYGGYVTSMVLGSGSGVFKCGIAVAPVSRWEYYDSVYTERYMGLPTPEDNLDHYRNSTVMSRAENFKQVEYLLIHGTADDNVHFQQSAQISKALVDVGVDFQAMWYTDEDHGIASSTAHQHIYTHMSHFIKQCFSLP
# Dipeptidyl peptidase 9 = Dipeptidyl peptidase 9 (Homo sapiens, UniProt Q86TI2); assay: Inhibition of recombinant his6-tagged DPP9 (unknown origin) expressed in baculovirus expression system using Ala-pro-AMC as substrate by fluorometric analysis
# Dipeptidyl peptidase 9, sequence (Q86TI2 whole entry): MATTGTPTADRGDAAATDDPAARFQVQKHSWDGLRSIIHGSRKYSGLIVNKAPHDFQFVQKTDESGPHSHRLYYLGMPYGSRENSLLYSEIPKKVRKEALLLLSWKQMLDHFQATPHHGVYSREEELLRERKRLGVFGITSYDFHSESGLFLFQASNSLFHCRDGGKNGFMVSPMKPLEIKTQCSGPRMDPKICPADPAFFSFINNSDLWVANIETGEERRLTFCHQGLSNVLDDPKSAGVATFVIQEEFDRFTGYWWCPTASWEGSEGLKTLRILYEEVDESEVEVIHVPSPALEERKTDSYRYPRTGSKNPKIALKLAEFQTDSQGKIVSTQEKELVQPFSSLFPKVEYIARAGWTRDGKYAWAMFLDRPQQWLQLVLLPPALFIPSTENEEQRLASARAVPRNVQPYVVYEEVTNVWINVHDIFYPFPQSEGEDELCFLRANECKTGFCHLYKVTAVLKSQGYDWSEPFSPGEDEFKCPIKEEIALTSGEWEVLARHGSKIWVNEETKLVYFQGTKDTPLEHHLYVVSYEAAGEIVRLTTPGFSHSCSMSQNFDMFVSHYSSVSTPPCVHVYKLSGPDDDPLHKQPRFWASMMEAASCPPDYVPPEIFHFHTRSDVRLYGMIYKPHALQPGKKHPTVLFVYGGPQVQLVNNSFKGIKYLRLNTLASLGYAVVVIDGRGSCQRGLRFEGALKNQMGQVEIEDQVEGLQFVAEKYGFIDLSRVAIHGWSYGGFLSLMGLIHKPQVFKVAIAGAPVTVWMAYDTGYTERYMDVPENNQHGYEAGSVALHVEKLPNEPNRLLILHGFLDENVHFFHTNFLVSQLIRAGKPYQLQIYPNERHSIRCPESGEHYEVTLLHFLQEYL
structure (smiles),measurement,setting,value
N#C[C@@H]1C[C@H](F)CN1C(=O)[C@@H](N)Cc1cscn1,AUC(0-inf),[1],2.9 µg·h/mL
same,Activity,Mus musculus [2],38 mmol/L
same,Activity,Mus musculus [3],24.1 mmol/L
same,Cmax,[4],2.96 µg/mL
same,Activity,Mus musculus [5],10.7%
same,bioavailability,[6],37.8%
same,Activity,Mus musculus [7],21.8 mmol/L
same,MRT,[8],1.48 h
same,Tmax,[9],0.3 h
same,Activity,Mus musculus [10],20.6 mmol/L
same,Activity,Mus musculus [11],27.5 mmol/L
same,Activity,Mus musculus [12],Dose-dependent effect
same,half-life,[13],2.27 h
same,Activity,Mus musculus [14],18.1 mmol/L
same,Activity,Mus musculus [15],24.5 mmol/L
same,AUC(0-inf),[16],2.84 µg·h/mL
same,IC50,[17],177 µM
same,clearance,[18],6.96 L/h/kg
same,Activity,Mus musculus [19],19.9 mmol/L
same,Activity,Mus musculus [20],41.3 mmol/L
same,Activity,Mus musculus [21],21.5 mmol/L
same,Activity,Mus musculus [22],20.5 mmol/L
same,AUC(0-t),[23],2.89 µg·h/mL
same,MRT,[24],1.47 h
same,Activity,Mus musculus [25],12.8%
same,Activity,Mus musculus [26],45.1 mmol/L
same,half-life,[27],1.45 h
same,inhibition at 100 µM,CYP3A4,7.4%
same,Activity,Mus musculus [28],20.8 mmol/L
same,Activity,Mus musculus [29],18 mmol/L
same,inhibition at 100 µM,CYP2C9,11.2%
same,Tmax,[30],0.3 h
same,Activity,Mus musculus [31],20.4 mmol/L
same,Cmax,[32],2.71 µg/mL
same,AUC(0-t),[33],2.73 µg·h/mL
N#C[C@@H]1CCCN1C(=O)[C@@H](N)Cc1ccoc1,Ratio IC50,Homo sapiens [34],> 2.5
same,Ratio IC50,Homo sapiens [35],> 2.5
same,IC50,Dipeptidyl peptidase 8,> 288 µM
same,IC50,Dipeptidyl peptidase 4,114 µM
same,IC50,Dipeptidyl peptidase 9,> 288 µM
